Reference: ChEMBL document CHEMBL1938394, “Time-dependent slowly-reversible inhibition of monoamine oxidase A by N-substituted 1,2,3,6-tetrahydropyridines” (Bioorg Med Chem, 2011)

Tests used:
[1] = test system: Mus musculus; experiment: Neurotoxicity in C57BL/6J mouse assessed as increase of striatal GFAP level at 12.5 mg/kg, sc after 72 hrs by ELISA; assay type: toxicity, organism-based; parameters: dose 12.5 mg/kg, route subcutaneous; settings: in vivo
In short: (§1)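 Female C57BL/6J mice aged 3–4 months, single sc dose, 0.9% saline vehicle, killed 72 h post-dose. Striatum homogenised in hot 1% SDS. GFAP or TH measured by detergent-based sandwich ELISA.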

[2] = test system: Mus musculus; experiment: Neurotoxicity in C57BL/6J mouse assessed as reduction of striatal tyrosine hydroxylase level at 12.5 mg/kg, sc after 72 hrs by ELISA; assay type: toxicity, organism-based; parameters: dose 12.5 mg/kg, route subcutaneous; settings: in vivo; in short: as §1
[3] = biological target: T1, Amine oxidase [flavin-containing] A (Homo sapiens, UniProt P21397); experiment: Inhibition of human recombinant MAOA expressed in insect cells assessed as oxidation of kynuramine substrate at 50 uM measured after additional enzyme added after 120 mins incubation; settings: 2 h
T1 sequence (P21397 whole entry): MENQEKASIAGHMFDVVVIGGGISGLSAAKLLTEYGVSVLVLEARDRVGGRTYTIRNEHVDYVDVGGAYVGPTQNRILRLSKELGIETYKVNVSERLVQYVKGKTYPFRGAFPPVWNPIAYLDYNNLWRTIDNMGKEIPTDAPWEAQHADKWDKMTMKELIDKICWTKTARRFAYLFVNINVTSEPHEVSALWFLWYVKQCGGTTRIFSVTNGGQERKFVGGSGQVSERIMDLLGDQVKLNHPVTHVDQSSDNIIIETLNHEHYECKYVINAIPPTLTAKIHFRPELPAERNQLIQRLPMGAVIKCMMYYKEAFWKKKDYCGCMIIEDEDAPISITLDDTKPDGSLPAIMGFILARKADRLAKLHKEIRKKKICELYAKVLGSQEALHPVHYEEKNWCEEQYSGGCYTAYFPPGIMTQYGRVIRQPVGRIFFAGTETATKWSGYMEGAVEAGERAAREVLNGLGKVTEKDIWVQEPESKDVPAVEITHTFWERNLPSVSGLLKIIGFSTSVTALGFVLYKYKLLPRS
In short: (§2)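 Recombinant human MAO-A incubated with kynuramine, with or without inhibitor. Product formation followed over time. A second equivalent of substrate (150 µM kynuramine) added at 90 min and fresh enzyme added at 120 min.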

[4] = biological target: T1, Amine oxidase [flavin-containing] A; experiment: Inhibition of human recombinant MAOA expressed in insect cells assessed as oxidation of kynuramine substrate at 50 uM measured after additional substrate added after 90 mins incubation; settings: 1.5 h; in short: as §2

In the case of `CN1CC=C(c2ccccc2)CC1`, the Activity [1] is reported as “Toxic”, the Activity [2] is reported as “Toxic” and the “inhibition (INH)” value [3] is reported as “Active”. The “inhibition (INH)” value [4] was “Active”.
